From PubChem
Only some compounds are listed: those with a hit (about 3.1% of all), similar ones and a draw of the others.
OX1R antag-1 – OX1R (HCRTR1) antagonists, primary screen, fluorescence, CHO/OX1R cells, Fluo-8 calcium, orexin A | Orexin/Hypocretin receptor type 1 (Homo sapiens), O43613 | Fluo-8 calcium fluorescence | inhibition, % at 5 µM | 330,000 compounds, 0.43% hits | AID 434989, 2010;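 active means inhibition above its plate's threshold, mean inhibition of all tested compounds on the plate plus 3 SD, cut at about 37% in these data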
OX1R antag-2 – antagonists of human orexin 1 receptor (OX1R) | inhibition, % at 6.6 µM | Orexin/Hypocretin receptor type 1 (Homo sapiens), O43613 | 330,000 compounds, 1.8% hits | OX1R-expressing cells, FRET antagonist read-out; in the data active means inhibition mostly above about 38%, no sharp cut-off; inactive means mostly below about 40%
GPR7 antag – GPR7 receptor antagonists, primary screen, cell-based, fluorescence, single concentration. Neuropeptides B/W receptor type 1 (Homo sapiens), P48145. AID 1861, 2009. inhibition, % at 4.4 µM. 290,000 compounds, 1.1% hits. GPR7-expressing cells, fluorescence antagonist assay; in the data active means inhibition above about 16%, passing the limit was not always enough;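 further: cells stimulated with the agonist NPW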
Target sequence (P48145 whole entry, looked up): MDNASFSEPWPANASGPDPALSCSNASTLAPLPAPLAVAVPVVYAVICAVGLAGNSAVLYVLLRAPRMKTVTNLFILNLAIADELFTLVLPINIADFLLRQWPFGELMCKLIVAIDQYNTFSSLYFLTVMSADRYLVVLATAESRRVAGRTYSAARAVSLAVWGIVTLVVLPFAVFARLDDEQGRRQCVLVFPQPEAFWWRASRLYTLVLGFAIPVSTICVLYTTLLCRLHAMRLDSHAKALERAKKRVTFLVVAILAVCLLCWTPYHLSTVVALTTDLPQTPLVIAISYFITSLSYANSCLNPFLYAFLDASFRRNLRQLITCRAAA
CHO parental Ca – ATP-evoked calcium signal inhibitors, parental CHO, primary screen, counter-screen for OX1R antagonist project, cell-based, fluorescence, Fluo-8 calcium dye; inhibition, % at 5.6 µM; AID 463079, 2010; parental CHO-K1, ATP-induced calcium, Fluo-8 fluorescence; 330,000 compounds, 0.63% hits;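 active means inhibition above that plate's mean sample inhibition plus 3 SD, cut at about 26% in these data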
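Measured by: calcium-sensitive Fluo-8 fluorescence / Test system: CHO parental line / Controls: ATP-challenged DMSO wells low, unchallenged DMSO wells high / Measure: % inhibition / Compound: single nominal dose of 5.6 µM per compound / Replicates: single well per compound, no replicates / Reagent: ATP as calcium-mobilizing challenge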
GalR3 antagonist – GalR3 antagonists in HEK293 cells, primary screen, cell-based, fluorescence readout; inhibition, % at 3 µM; HEK293 GalR3-CNG cAMP membrane potential fluorescence; galR3 body fused to GalR1 C-terminus; AID 651719, 2012; 360,000 compounds, 0.44% hits; Galanin receptor type 3 (Homo sapiens), O60755;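 active means inhibition above the screen-wide average plus 3 SD, cut at about 13% in these data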;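 further: forskolin and galanin both at EC90 stimulate the cells; cAMP rise reported by CNG channel membrane potential dye signal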
Target sequence (O60755 1-299 limits assumed): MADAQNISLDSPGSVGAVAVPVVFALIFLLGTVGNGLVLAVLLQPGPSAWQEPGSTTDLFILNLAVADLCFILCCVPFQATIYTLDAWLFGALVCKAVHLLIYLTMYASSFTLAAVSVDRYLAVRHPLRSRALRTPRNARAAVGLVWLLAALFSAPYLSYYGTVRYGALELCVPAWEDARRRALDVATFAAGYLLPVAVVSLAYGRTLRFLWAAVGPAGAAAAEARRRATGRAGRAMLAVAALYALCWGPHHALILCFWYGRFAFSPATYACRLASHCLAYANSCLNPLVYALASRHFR
Hits are given with their value; i = inactive; nt = no result shown.

SMILES	OX1R antag-1	OX1R antag-2	GPR7 antag	CHO parental Ca	GalR3 antagonist
COC(=O)[C@]12C[C@H](CC(=O)N3CCN(C(=O)C4CC4)CC3)C(=O)N(Cc3ccccc3)C1=C[C@H](C(C)C)O[C@@H]2C1CC1	nt	nt	nt	nt	i
CC(NC(=O)CSc1nnc(-c2cc3cc(Cl)ccc3o2)n1C)c1ccccc1 (stereo not given)	i	54.4	i	i	i
COc1ccccc1CNC(=O)c1ccc2nc3[nH]c4ccccc4c3nc2c1	i	46.8	i	i	i
O=C(COc1ccc(Br)cc1)Nc1ccncc1	i	i	i	i	i
COc1ccc(-c2cc(C(F)(F)F)nc(S(=O)(=O)CCCC(=O)Nc3cccnc3Cl)n2)cc1OC	nt	nt	i	nt	17.4
CCC(=O)N(CCC(c1ccco1)c1ccccc1OC)Cc1cccs1 (stereo not given)	i	i	18.7	i	i
CCc1ccc(S(=O)(=O)/N=C2\C=C(Nc3ccc(O)cc3)C(=O)c3ccccc32)cc1	i	i	i	i	nt
O=C(N/N=C/C=C\c1ccccc1[N+](=O)[O-])c1cccnc1	i	i	i	i	i
O=C(Nc1cccc(S(=O)(=O)N2CCCCC2)c1)C1CCCN1S(=O)(=O)c1ccccc1F (stereo not given)	i	27.9	nt	i	i
CCOC(=O)C1CCN(C(=O)c2ccc3c(c2)OCO3)CC1	i	i	i	57.0	i
O=C(N/N=C/c1ccc(O)cc1O)C(=O)N/N=C/c1ccc(O)cc1O	i	69.8	i	i	i
COc1ccc(-c2cc(C(=O)N(C)Cc3cccc(OC)c3OC)c3ccccc3n2)cc1OC	i	i	i	i	i
CCOc1ccccc1CN1CCN(CCCc2ccccc2)CC1CCO (stereo not given)	i	i	i	i	i
C[C@H](O)[C@@H]1C(=O)N2CCc3c([nH]c4c(-c5ccc6c(c5)OCO6)cccc34)[C@@H]2C[C@@H]1N(C)C(=O)Nc1ccccc1	nt	nt	nt	nt	i
C=C(C)Cn1c(C2CC(=O)N(Cc3ccccc3)C2)nc2ccccc21 (stereo not given)	i	i	nt	i	i
COc1cccc(-c2nnc(NC(=O)c3ccco3)s2)c1	i	53	i	i	i
CCCn1c(-c2cccs2)nc2nc3ccccc3nc21	i	63.6	i	i	i
O=C(NCc1ccco1)C(Cc1ccccc1)NS(=O)(=O)c1cccc2nsnc12 (stereo not given)	i	51	i	i	i
COc1ccccc1N1N=C(c2ccc([N+](=O)[O-])cc2)CC1c1ccccc1 (stereo not given)	58	i	i	55	i
CCCN1C(=O)/C(=C/c2ccc(C)s2)SC1=Nc1ccc(OC)cc1	i	i	i	i	i
CCCN1C(=O)c2ccc(C(=O)Nc3nccs3)cc2C1=O	i	45	i	i	i
O=C(NCCn1cc(SCc2ccccc2F)c2ccccc21)c1c(F)cccc1F	i	i	i	80	nt
COc1ccc(NC(=O)c2c(C)noc2C)cc1S(=O)(=O)N1CCCCC1	nt	nt	nt	nt	i
COc1cccc(-c2ccc3nnc(SCC(=O)N4CCOCC4)n3n2)c1	i	51	nt	i	i
CCN=C1NC(c2ccccc2C(F)(F)F)C(C(=O)OC)=C(C)N1Cc1ccc(C(F)(F)F)cc1 (stereo not given)	nt	nt	nt	nt	i
SMILES	OX1R antag-1	OX1R antag-2	GPR7 antag	CHO parental Ca	GalR3 antagonist
c1ccc(N(c2ccccc2)c2nc(-n3ccnc3)nc(-n3ccnc3)n2)cc1	82	i	i	42	i
Nc1[nH]c(C(=O)c2ccccc2)c(-c2ccc(Cl)cc2)c1C(=O)c1c[nH]c2ccc(Br)cc12	nt	nt	nt	nt	i
O=C1Nc2ccccc2C12NCCc1c2[nH]c2ccccc12 (stereo not given)	i	i	i	i	i
COc1ccc([C@@H]2CC=C(C(=O)O)[C@H](c3ccc(Br)cc3)N2S(=O)(=O)c2ccccc2C)cc1	i	52.5	nt	i	i
CCCCCCCCN1C(=O)[C@@H](CC(=O)NCCc2ccccc2OC)C[C@@]2(C(=O)OC)C1=C[C@H](C1CCCC1)O[C@@H]2C	nt	nt	nt	nt	i
O=C(N/N=C/c1c(O)ccc2ccccc12)c1ccc[n+](CCO)c1	i	57.3	i	i	i
COc1cc(C(=O)NN=C2c3ccccc3-c3ccccc32)cc(OC)c1OC	nt	nt	nt	nt	i
COC(=O)c1cc2c(c3c4cc(C)ccc4n(S(=O)(=O)c4ccc(OC)cc4)c13)C(=O)N(Cc1ccc(C(F)(F)F)cc1)C2	nt	nt	nt	nt	i
CC1=CC(C)(C)Nc2ccc(OC(=O)c3ccco3)cc21	i	51	i	i	i
CCOC(=O)Cn1c(=N)n(CCOc2ccc(OC)cc2)c2ccccc21	i	i	i	i	nt
Cc1cccnc1NC(=O)c1ccc(Cl)c(S(=O)(=O)N2CCCCCC2)c1	i	i	i	i	i
Cn1cc(C(=O)N/N=C/c2c(O)ccc3ccccc23)ccc1=O	i	38.5	i	i	i
O=S(=O)(/C(=C/c1ccc(C(F)(F)F)cc1)c1nc2ccccc2[nH]1)c1ccccc1	i	i	26.1	i	i
O=C(COc1ccc(Cl)cc1Cl)NCCN1CCCC1	nt	nt	nt	nt	i
O=C(c1ccc([N+](=O)[O-])o1)N1CCc2ccccc2C1	i	i	i	i	i
COc1cc2c(c(OC)c1OC)C1(CCCCC1)CC2NC(=O)c1ccncc1 (stereo not given)	nt	nt	nt	nt	i
COc1ccc(-c2ccc3nnc(SCC(N)=O)n3n2)cc1	i	i	i	i	i
Oc1cc(NCCc2cccnc2)cc2cccnc12	i	66	nt	i	i
Cc1ccc(OCCNC(=O)CNC(=O)c2ccc(Cl)c([N+](=O)[O-])c2)cc1	i	i	nt	i	i
CC(C)C(NS(=O)(=O)c1cccc2nsnc12)C(=O)NC1CCCCC1 (stereo not given)	i	75	i	i	i
Cc1ccc(/C=C2\SC(N3CCCC3)=NC2=O)cc1	i	i	i	i	i
O=C(NCC1CCN(C(=O)C(=O)c2cc3ccccc3o2)CC1)c1ccncc1	nt	nt	nt	nt	i
COc1ccc(CNC(=O)C(OC(=O)c2cccs2)C(C)C)cc1 (stereo not given)	i	i	i	i	i
NC(=O)COc1c(-c2ccc(Br)o2)oc2ccccc2c1=O	i	71.7	i	i	nt
Cc1ccc(NC(=O)CN(C)S(=O)(=O)c2cccc3cccnc23)cc1C	i	39	i	i	nt
COc1ccc(CN(C)C(=O)c2cc(-c3ccccc3)nc3ccc(C)cc23)c(OC)c1OC	i	63	i	i	i
CS(=O)(=O)c1cccc(NC(=O)C2CCCN2S(=O)(=O)c2ccc(F)cc2)c1 (stereo not given)	i	54.9	i	i	i
Cc1c(Cl)ccc2sc(NC(=O)C3CC3)nc12	i	44	i	i	nt
Cc1ccccc1C(=O)Nc1cccc(-c2cn3ccccc3n2)c1	i	72.5	i	i	i
